Measured values: ChEMBL document CHEMBL4184319, “Fluorescent-Labeled Selective Adenosine A2B Receptor Antagonist Enables Competition Binding Assay by Flow Cytometry” (J Med Chem, 2018)
Calls of active or inactive are those of the source. The calls are words filed in the database; no cut-off is given here.

How the values were obtained:
[1] = Selectivity ratio of Ki for recombinant human adenosine A3 receptor expressed in CHO cell membranes to Ki for recombinant mouse adenosine A2B receptor expressed in CHO cell membranes; format: cell-based
Adenosine receptor A2b [2] = target: T1, Adenosine receptor A2b (Mus musculus, UniProt Q60614); assay: Displacement of [3H]PSB-603 from recombinant mouse adenosine A2B receptor expressed in CHO cell membranes after 75 mins by liquid scintillation counting method
T1 sequence (Q60614 whole entry): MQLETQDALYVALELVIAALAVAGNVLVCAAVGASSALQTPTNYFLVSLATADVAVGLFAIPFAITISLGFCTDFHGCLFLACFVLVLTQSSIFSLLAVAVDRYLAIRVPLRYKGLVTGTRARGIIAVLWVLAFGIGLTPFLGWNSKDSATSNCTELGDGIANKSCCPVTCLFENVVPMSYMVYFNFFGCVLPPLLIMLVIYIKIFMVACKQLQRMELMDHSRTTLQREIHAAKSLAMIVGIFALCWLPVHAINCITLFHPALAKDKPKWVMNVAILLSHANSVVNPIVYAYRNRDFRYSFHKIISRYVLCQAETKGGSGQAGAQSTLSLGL
Procedure, shortened: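 [³H]PSB-603 (0.3 nM) used with CHO membranes expressing human, mouse or rat A2BAR, 75 min at rt. Membranes pre-incubated 10-15 min with ADA 0.12 IU/mL. Nonspecific binding defined with 10 µM DPCPX. DMSO 2.5 % final. Filtration on GF/B with ice-cold 50 mM Tris-HCl pH 7.4 containing 0.1 % BSA, then scintillation counting. Curves used 6-7 concentrations over 3 log units. At least three experiments.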

[3] = Selectivity ratio of Ki for recombinant human adenosine A1 receptor expressed in CHO cell membranes to Ki for recombinant mouse adenosine A2B receptor expressed in CHO cell membranes; format: cell-based
[4] = Selectivity ratio of Ki for recombinant human adenosine A3 receptor expressed in CHO cell membranes to Ki for recombinant rat adenosine A2B receptor expressed in CHO cell membranes; format: cell-based
Adenosine receptor A1 = target: T2, Adenosine receptor A1 (Rattus norvegicus, UniProt P25099); assay: Displacement of [3H]CCPA from adenosine A1 receptor in rat brain cortical membranes after 90 mins by liquid scintillation counting method; format: cell membranes
T2 sequence (P25099 whole entry): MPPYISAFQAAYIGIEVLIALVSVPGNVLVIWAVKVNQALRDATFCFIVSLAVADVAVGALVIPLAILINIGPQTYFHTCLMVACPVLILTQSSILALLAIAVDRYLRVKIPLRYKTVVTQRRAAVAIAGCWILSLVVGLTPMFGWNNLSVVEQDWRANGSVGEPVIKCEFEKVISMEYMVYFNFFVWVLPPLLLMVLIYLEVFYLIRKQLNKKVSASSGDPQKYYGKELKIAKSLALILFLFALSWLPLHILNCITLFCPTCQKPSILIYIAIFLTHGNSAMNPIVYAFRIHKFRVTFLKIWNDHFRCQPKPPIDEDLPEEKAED
Procedure, shortened: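 [³H]CCPA (1 nM) used with rat brain cortical or human A1-CHO membranes, 90 min at rt. Membranes pre-incubated 10-15 min with ADA 0.12 IU/mL. Nonspecific binding defined with 10 µM CADO. Compounds dissolved in DMSO, 2.5 % final. Filtration on GF/B filters with ice-cold Tris-HCl washes, then scintillation counting. Curves used 6-7 concentrations spanning 3 log units. At least three experiments, in duplicate (human) or triplicate (rat).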

Adenosine receptor A2b [5] = target: T3, Adenosine receptor A2b (Rattus norvegicus, UniProt P29276); assay: Displacement of [3H]PSB-603 from recombinant rat adenosine A2B receptor expressed in CHO cell membranes after 75 mins by liquid scintillation counting method
T3 sequence (P29276 whole entry): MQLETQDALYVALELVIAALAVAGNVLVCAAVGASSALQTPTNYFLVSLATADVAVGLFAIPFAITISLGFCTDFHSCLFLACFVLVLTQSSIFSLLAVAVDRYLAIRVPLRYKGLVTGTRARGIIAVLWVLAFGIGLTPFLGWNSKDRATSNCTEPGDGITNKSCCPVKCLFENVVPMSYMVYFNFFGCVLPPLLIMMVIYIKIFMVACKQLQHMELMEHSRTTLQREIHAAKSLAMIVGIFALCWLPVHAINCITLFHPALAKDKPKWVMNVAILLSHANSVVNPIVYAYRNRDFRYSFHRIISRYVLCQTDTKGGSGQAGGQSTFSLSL
Procedure, shortened: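 Membranes pre-incubated 10-15 min with ADA 0.12 IU/mL. DMSO 2.5 % final. Filtration on GF/B with ice-cold 50 mM Tris-HCl pH 7.4 containing 0.1 % BSA, then scintillation counting. Curves used 6-7 concentrations over 3 log units. At least three experiments.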

[6] = Selectivity ratio of Ki for recombinant human adenosine A1 receptor expressed in CHO cell membranes to Ki for recombinant rat adenosine A2B receptor expressed in CHO cell membranes; format: cell-based
[7] = Selectivity ratio of Ki for recombinant human adenosine A2A receptor expressed in HEK cell membranes to Ki for recombinant rat adenosine A2B receptor expressed in CHO cell membranes; format: cell-based
[8] = Binding affinity to wild type CHO cell membranes at 100 nM after 15 mins by confocal microscopic method; format: cell-based, Cricetulus griseus; conditions: chinese hamster, 0.25 h, 0.1 µM
Procedure, shortened: (§1)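 Live CHO cells stably expressing human A2BAR (or wild-type CHO as control) grown on chambered coverslips to about 80 % confluency. Incubated with fluorescent ligand (100 nM) for 15 min at 37°C, alone or after 30 min pre-incubation with PSB-603 (100 nM) or DPCPX (1 µM). Confocal laser scanning imaging with identical settings across conditions. Three similar experiments.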

Homo sapiens = species: Homo sapiens; assay: Selectivity ratio of Ki for recombinant human adenosine A1 receptor expressed in CHO cell membranes to Ki for recombinant human adenosine A2B receptor expressed in CHO cell membranes; format: cell-based
[9] = target: T4, Adenosine receptor A2b (Homo sapiens) (UniProt P29275); assay: Binding affinity to recombinant human adenosine A2B receptor expressed in CHO cell membranes at 100 nM after 15 mins by confocal microscopic method; format: cell-based; procedure, shortened: as §1
T4 sequence (whole entry): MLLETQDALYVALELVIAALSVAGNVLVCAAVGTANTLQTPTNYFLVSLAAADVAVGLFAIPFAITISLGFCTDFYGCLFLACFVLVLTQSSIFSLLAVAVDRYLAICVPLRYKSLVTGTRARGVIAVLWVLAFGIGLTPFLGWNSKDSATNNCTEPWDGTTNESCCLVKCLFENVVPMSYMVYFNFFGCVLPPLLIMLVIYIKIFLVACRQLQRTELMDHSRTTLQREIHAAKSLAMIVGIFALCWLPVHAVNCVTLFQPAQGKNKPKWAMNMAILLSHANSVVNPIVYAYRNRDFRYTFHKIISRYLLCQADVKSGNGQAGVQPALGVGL

Ki (Adenosine receptor A2b [2]): 1.32 nM
Ki (Adenosine receptor A1): 422 nM
Ki (Adenosine receptor A2b [5]): 0.18 nM
Activity [8]: Not Active
Activity [9]: Active
SMILES: CCCn1c(=O)[nH]c2nc(-c3ccc(OCC(=O)NCCC4=C5C(C)=CC(C)=[N+]5[B-](F)(F)n5c(C)cc(C)c54)cc3)[nH]c2c1=O
Ratio Ki [1]: > 1000
Ratio Ki [3]: > 1000
Ratio Ki [4]: > 1000
Ratio Ki [6]: > 1000
Ratio Ki [7]: > 1000
Ratio Ki (Homo sapiens): > 1000
